Test results taken from ChEMBL document CHEMBL4402562, “Discovery of Novel Peptidomimetic Boronate ClpP Inhibitors with Noncanonical Enzyme Mechanism as Potent Virulence Blockers in Vitro and in Vivo” (J Med Chem, 2020).
Calls of active or inactive are those of the source. The calls are words filed in the database; no cut-off is given here.

Assays:
[1] = biological target: Coagulation factor X (Homo sapiens) (UniProt P00742); assay: Inhibition of human F10a up to 100 uM pre-incubated for 10 mins before Pefachrome Fxa addition and measured after […] based assay
[2] = system: Staphylococcus aureus; assay: Growth inhibition of methicillin-resistant Staphylococcus aureus ATCC 33591 up to 64 uM incubated for 18 hrs by broth microdilution method; type: functional, organism-based
In short: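 MRSA ATCC 33591 at ~5×10⁵ CFU/mL in MHB with graded compound concentrations vs DMSO; OD600 growth curves over 18 h; three experiments, triplicate wells. MIC by CLSI broth microdilution in CAMHB, 0.5-256 µg/mL, 18 h at 37 °C, lowest concentration with no visible growth.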

[3] = biological target: T1, ATP-dependent Clp protease proteolytic subunit (Staphylococcus aureus (strain NCTC 8325), UniProt Q2G036); assay: Binding affinity to N-terminal His6-sumo-tagged full length Staphylococcus aureus ClpP expressed in Escherichia coli […] assessed as shifting of melting peak of SaClpP by differential scanning calorimetry analysis
T1 sequence (Q2G036 whole entry): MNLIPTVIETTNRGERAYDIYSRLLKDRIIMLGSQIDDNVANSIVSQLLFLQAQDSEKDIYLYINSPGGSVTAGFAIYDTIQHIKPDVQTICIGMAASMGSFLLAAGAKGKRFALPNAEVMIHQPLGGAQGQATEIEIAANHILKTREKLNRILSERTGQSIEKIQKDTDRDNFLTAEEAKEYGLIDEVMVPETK
In short: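 DSC: 0.5 mg/mL (25 µM) SaClpP with 100 µM compound or two-fold dilution series, RT; scanned 30-90 °C at 1 °C/min, buffer-buffer scan subtracted; Tm from thermogram peak maximum; single run.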

[4] = Toxicity in BALB/c mouse model of skin abscess infected with methicillin-resistant Staphylococcus aureus ATCC 33591 assessed as increase in direct bilirubin levels at 1.5 to 3 mg/kg injected into shaved area of skin once daily for 4 days; type: organism-based; settings: in vivo, other, 96 h
In short: (§1)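 Infected BALB/c mice (n=5/group) dosed 1.5 or 3 mg/kg into the infected skin once daily for 4 days; blood collected on day 4 and day 14, centrifuged 3,500 rpm 15 min, serum biochemistry analysed.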

[5] = system: Staphylococcus aureus; assay: Inhibition of virulence-related genes expression in methicillin-resistant Staphylococcus aureus ATCC 33591 assessed as reduction in hla expression at 4 to 16 uM by qPCR analysis relative to control; type: functional, organism-based
In short: (§2)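 Total RNA from 2×10⁸ CFU treated MRSA by liquid-nitrogen freeze-thaw and TRIzol; qPCR relative to gyrB endogenous control; three experiments, triplicate wells.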

[6] = Inhibition of AlgW (unknown origin) up to 100 uM pre-incubated for 10 mins before Abz-T-V-A-W-pNA addition and measured after 1 hr by fluorescence based assay
[7] = Toxicity in BALB/c mouse model of skin abscess infected with methicillin-resistant Staphylococcus aureus ATCC 33591 assessed as effect on alkaline phosphatase levels at 1.5 to 3 mg/kg injected into shaved area of skin once daily for 4 days; type: organism-based; settings: in vivo, other, 96 h; in short: as §1
[8] = system: Staphylococcus aureus; assay: Inhibition of virulence-related genes expression in methicillin-resistant Staphylococcus aureus ATCC 33591 assessed as reduction in RNAIII effector, expression at 16 uM by qPCR analysis relative to control; type: functional; in short: as §2
[9] = biological target: 20S proteasome (Homo sapiens) (UniProt P49721+P20618+P28074+P28062+P28065+P28072+P25786+P25787+P25788+P25789+P28066+P60900+O14818+Q8TAA3+P40306+A5LHX3+P49720+P28070+Q99436); assay: Inhibition of 20S proteasome (unknown origin) pre-incubated before Suc-LLVY-AM addition and measured after 1 hr by fluorescence based assay; type: protein-complex assay
[10] = Toxicity in BALB/c mouse model of skin abscess infected with methicillin-resistant Staphylococcus aureus ATCC 33591 assessed as effect on uric acid levels at 1.5 to 3 mg/kg injected into shaved area of skin once daily for 4 days; type: organism-based; settings: in vivo, other, 96 h; in short: as §1
[11] = biological target: T1, ATP-dependent Clp protease proteolytic subunit; assay: (§3) Inhibition of N-terminal His6-sumo-tagged full length Staphylococcus aureus ClpP expressed in Escherichia coli […] pre-incubated for 10 mins before Suc-LY-AMC addition and measured after 1 hr by fluorescence based assay
In short: (§4)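 SaClpP (1 μM monomer) in 100 mM Hepes pH 7.0, 100 mM NaCl. Preincubated 10 min at RT with inhibitor, two-fold dilutions over 8 steps from 100 μM. Suc-LY-AMC at 200 μM, 380/440 nm recorded for 1 h at 37 °C, slopes normalized to DMSO. For kinact/Ki, inhibitor premixed with substrate and reaction started by enzyme, fitted by least squares. Thrice, triplicate wells.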

[12] = biological target: T2, ATP-dependent Clp protease proteolytic subunit (Staphylococcus aureus (strain NCTC 8325)) (UniProt Q2G036); assay: as §3; in short: as §4
T2 sequence (whole entry): T1 sequence (Q2G036 whole entry)

[13] = biological target: T1, ATP-dependent Clp protease proteolytic subunit; assay: Inhibition of ClpP in methicillin-resistant Staphylococcus aureus ATCC 33591 assessed as reduction in bacteria-induced hemolysis of sheep erythrocytes by measuring hemoglobin release incubated for 15 mins
[14] = system: Staphylococcus aureus; assay: (§5) Antivirulence activity against methicillin-resistant Staphylococcus aureus ATCC 33591 infected in BALB/c mouse model of skin abscess assessed as reduction in liver histopathological changes at 1.5 to 3 mg/kg injected into shaved area of skin once daily for 4 days measured after 12 hrs post last dose by hematoxylin and eosin staining based optical microscopy; type: functional, organism-based
In short: (§6)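 Same MRSA ATCC 33591 skin-abscess model in female BALB/c mice (n=5/group), 40 µL compound at 1.5 or 3 mg/kg injected into the infected shaved skin once daily for 4 days. On day 4 infected skin and heart, liver, spleen, lung, kidney fixed in 4% paraformaldehyde, embedded, sectioned, H&E stained and examined by microscopy; PBS-treated uninfected and vehicle controls.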

[15] = biological target: T2, ATP-dependent Clp protease proteolytic subunit (Staphylococcus aureus (strain NCTC 8325)); assay: Potency index, ratio of IC50 for BTZ to IC50 for test compound for inhibition of ClpP in methicillin-resistant Staphylococcus aureus ATCC 33591 assessed as reduction in bacteria-induced hemolysis of sheep erythrocytes by measuring hemoglobin release incubated for 15 mins
[16] = system: Staphylococcus aureus; assay: as §5, with “spleen” for “liver”; type: functional, organism-based; in short: as §6
[17] = system: Staphylococcus aureus; assay: as §5, with “preservation of skin integrity” for “reduction in liver histopathological changes”; type: functional, organism-based; in short: as §6
[18] = system: Staphylococcus aureus; assay: Antivirulence activity against methicillin-resistant Staphylococcus aureus ATCC 33591 infected in BALB/c mouse model of skin abscess assessed as effect on bacterial recovery levels at 1.5 to 3 mg/kg injected into shaved area of skin once daily for 4 days measured after 12 hrs post last dose; type: functional, organism-based
In short: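 Female BALB/c mice, 6-8 weeks, n=5 per group, backs shaved and depilated 1 day before; 50 µL subcutaneous 1.7 × 10⁹ CFU/mL MRSA ATCC 33591. From 6 h post-infection, 40 µL vehicle, vancomycin 3 mg/kg, or compound 1.5 or 3 mg/kg injected at infection site once daily for 4 days; weight recorded daily. Skin homogenised in saline 12 h after last dose, plated on LB agar 37 °C ≥16 h; log10 CFU/abscess; t-test.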

[19] = system: Staphylococcus aureus; assay: Inhibition of virulence-related genes expression in methicillin-resistant Staphylococcus aureus ATCC 33591 assessed as reduction in psm expression at 4 to 16 uM by qPCR analysis relative to control; type: functional, organism-based; in short: as §2

Coagulation factor X (Homo sapiens), sequence (P00742 41-179 limits assumed): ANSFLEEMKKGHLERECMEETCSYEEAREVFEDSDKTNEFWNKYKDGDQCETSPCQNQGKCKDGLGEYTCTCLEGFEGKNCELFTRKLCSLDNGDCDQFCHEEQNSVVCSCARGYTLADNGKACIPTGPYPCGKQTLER
Coagulation factor X (Homo sapiens), sequence (P00742 235-488 limits assumed): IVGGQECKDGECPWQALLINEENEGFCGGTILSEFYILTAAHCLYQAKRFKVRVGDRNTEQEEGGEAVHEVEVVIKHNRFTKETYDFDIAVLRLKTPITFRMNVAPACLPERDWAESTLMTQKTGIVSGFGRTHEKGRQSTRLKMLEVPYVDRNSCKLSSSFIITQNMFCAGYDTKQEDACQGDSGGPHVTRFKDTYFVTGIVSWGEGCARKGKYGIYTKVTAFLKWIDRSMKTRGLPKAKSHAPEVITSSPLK

## CC(C)C[C@H](NC(=O)[C@H](Cc1c[nH]c2ccccc12)NC(=O)c1cc(Cl)ccc1Cl)B(O)O
[1]
  inhibition: inactive
[2]
  growth inhibition (GI): inactive
[3]
  EC50: 1270 nM
[4]
  Activity: Toxic
[5]
  inhibition: Active
[6]
  inhibition: inactive
[7]
  Activity: Non-Toxic
[8]
  fold change (FC): >10
[9]
  inhibition: Active
[10]
  Activity: Non-Toxic
[11]
  IC50: 900 nM
[12]
  inhibition: Dose-dependent effect
[13]
  EC50: 1400 nM
[14]
  Activity: Active
[15]
  Ratio IC50: 30
[16]
  Activity: Active
[17]
  Activity: Active
[18]
  Activity: Active
[19]
  inhibition: Active
